# From ChEMBL document CHEMBL4819032, “Structure-based design of highly selective 2,4,5-trisubstituted pyrimidine CDK9 inhibitors as anti-cancer agents” (Eur J Med Chem, 2021)
# Activity calls are given as the source filed them. The calls are words filed in the database; no cut-off is given here.
# Key:
# CDK9/cyclin T1 = CDK9/cyclin T1 (Homo sapiens, UniProt P50750); test: Inhibition of recombinant human full length CDK9/Cyclin T1 using KTFCGTPEYLAPEVRREPRILSEEEQEMFRDFDYIADWC as substrate incubated for 40 mins in presence of [gamma-33P]-ATP by scintillation counting method; type: protein-complex assay
# Outline: (§1)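 Radiometric kinase assay with ATP at each kinase's Km(app). IC50 values come from 10-point dose-response curves, and apparent Ki is calculated from IC50 and the kinase's Km(ATP).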
# A2780 [1] = test: Induction of apoptosis in human A2780 cells assessed as necrotic cells at 0.5 uM after 24 hrs by Annexin V-FITC/PI staining based flow cytometric analysis (reference value: 3.6%); type: functional
# Outline: (§2)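 A2780 cells cultured 24 h in medium alone or with varying inhibitor concentrations, then stained with FITC-annexin V/PI per kit protocol and analysed by flow cytometry. Run in triplicate and repeated at least twice; significance by one-way ANOVA, p < 0.01.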
# A2780 [2] = test: Induction of apoptosis in human A2780 cells assessed as early apoptotic cells at 2 uM after 24 hrs by Annexin V-FITC/PI staining based flow cytometric analysis (reference value: 1.6%); type: functional; outline: as §2
# [3] = target: T1, Serine/threonine-protein kinase Nek2 (Homo sapiens) (UniProt P51955); test: Inhibition of recombinant human full length NEK2 using myelin basic protein as substrate incubated for 40 mins by scintillation counting method
# T1 sequence (whole entry): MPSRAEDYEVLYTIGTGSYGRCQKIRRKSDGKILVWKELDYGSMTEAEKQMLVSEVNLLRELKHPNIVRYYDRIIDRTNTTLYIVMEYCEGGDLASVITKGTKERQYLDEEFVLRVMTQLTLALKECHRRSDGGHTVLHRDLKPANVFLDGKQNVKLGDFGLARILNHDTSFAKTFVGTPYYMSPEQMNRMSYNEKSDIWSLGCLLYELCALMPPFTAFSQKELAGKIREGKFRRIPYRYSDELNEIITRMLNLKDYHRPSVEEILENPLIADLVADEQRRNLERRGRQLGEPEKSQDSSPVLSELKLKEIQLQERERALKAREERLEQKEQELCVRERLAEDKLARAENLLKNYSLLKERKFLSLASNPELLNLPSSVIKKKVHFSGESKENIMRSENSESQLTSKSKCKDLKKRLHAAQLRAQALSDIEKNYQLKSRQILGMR
# Outline: (§3)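 The 60-kinase diversity panel was run as a radiometric assay with ATP at each kinase's Km(app). Compound was tested at one fixed concentration across all kinases.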
# A2780 [4] = test: Induction of apoptosis in human A2780 cells assessed as late apoptotic cells at 1 uM after 24 hrs by Annexin V-FITC/PI staining based flow cytometric analysis (reference value: 2.8%); type: functional; outline: as §2
# HCT-116 [5] = test: Induction of apoptosis in human HCT-116 cells assessed as reduction in Mcl-1 protein expression after 24 hrs by Western blot analysis; type: functional, cell-based; settings: dose 0.5-5 µM
# A2780 [6] = test: Induction of cell cycle arrest in human A2780 cells assessed as accumulation at G2/M phase at 2 uM after 24 hrs by propidium iodide staining based flow cytometric analysis (reference value: 21.6%); type: functional
# Outline: (§4)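 4 × 10⁵ A2780 cells cultured 24 h in medium alone or with varying inhibitor concentrations, harvested into hypotonic fluorochrome solution (0.1% sodium citrate, 0.1% Triton X-100, propidium iodide, 100 ug/ml RNase A), and DNA content analysed by flow cytometry. Representative of three independent experiments.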
# A2780 [7] = test: Induction of cell cycle arrest in human A2780 cells assessed as accumulation at S phase at 5 uM after 24 hrs by propidium iodide staining based flow cytometric analysis (reference value: 20%); type: functional; outline: as §4
# A2780 [8] = test: Induction of cell cycle arrest in human A2780 cells assessed as accumulation at pre-G1 phase at 2 uM after 24 hrs by propidium iodide staining based flow cytometric analysis (reference value: 1.2%); type: functional
# A2780 [9] = test: Induction of cell cycle arrest in human A2780 cells assessed as accumulation at G2/M phase at 0.5 uM after 24 hrs by propidium iodide staining based flow cytometric analysis (reference value: 21.6%); type: functional; outline: as §4
# A2780 [10] = test: Induction of cell cycle arrest in human A2780 cells assessed as accumulation at S phase at 0.5 uM after 24 hrs by propidium iodide staining based flow cytometric analysis (reference value: 20%); type: functional; outline: as §4
# A2780 [11] = test: Induction of apoptosis in human A2780 cells assessed as early apoptotic cells at 5 uM after 24 hrs by Annexin V-FITC/PI staining based flow cytometric analysis (reference value: 1.6%); type: functional; outline: as §2
# A2780 [12] = test: Induction of cell cycle arrest in human A2780 cells assessed as accumulation at G1/G0 phase at 1 uM after 24 hrs by propidium iodide staining based flow cytometric analysis (reference value: 56.7%); type: functional; outline: as §4
# [13] = target: Cyclin-dependent kinase 9 (Homo sapiens) (UniProt P50750); test: Inhibition of CDK9 in human A2780 cells assessed as reduction in RNAP2 phosphorylation at ser5 residues after 24 hrs by Western blot analysis; type: cell-based; settings: dose 0.5-5 µM
# Homo sapiens = species on record: Homo sapiens; test: Selectivity index, ratio of Ki for inhibition of recombinant human full length CDK9/Cyclin T1 to Ki for inhibition of recombinant human full length CDK7/Cyclin H
# HeLa = test: Growth inhibition of human HeLa cells after 48 hrs by MTT assay; type: functional
# MIA PaCa-2 = test: Growth inhibition of human MIA PaCa-2 cells after 48 hrs by MTT assay; type: functional
# A2780 [14] = test: Induction of apoptosis in human A2780 cells assessed as early apoptotic cells at 1 uM after 24 hrs by Annexin V-FITC/PI staining based flow cytometric analysis (reference value: 1.6%); type: functional; outline: as §2
# [15] = target: Cyclin-dependent kinase 7/ cyclin H (Homo sapiens, UniProt P50613); test: Inhibition of recombinant human full length CDK7/Cyclin H using peptide as substrate incubated for 40 mins in presence of [gamma-33P]-ATP by scintillation counting method; type: protein-complex assay; outline: as §1
# A2780 [16] = test: Induction of apoptosis in human A2780 cells assessed as late apoptotic cells at 0.5 uM after 24 hrs by Annexin V-FITC/PI staining based flow cytometric analysis (reference value: 2.8%); type: functional; outline: as §2
# A2780 [17] = test: Induction of cell cycle arrest in human A2780 cells assessed as accumulation at G2/M phase at 1 uM after 24 hrs by propidium iodide staining based flow cytometric analysis (reference value: 21.6%); type: functional; outline: as §4
# A2780 [18] = test: Induction of apoptosis in human A2780 cells assessed as viable cells at 0.5 uM after 24 hrs by Annexin V-FITC/PI staining based flow cytometric analysis (reference value: 92%); type: functional; settings: read-out: Activity; outline: as §2
# A2780 [19] = test: Induction of apoptosis in human A2780 cells assessed as viable cells at 5 uM after 24 hrs by Annexin V-FITC/PI staining based flow cytometric analysis (reference value: 92%); type: functional; settings: read-out: Activity; outline: as §2
# [20] = target: Tyrosine-protein kinase Fyn (Homo sapiens) (UniProt P06241); test: Inhibition of recombinant human full length FYN using KVEKIGEGTYGVVYK as substrate incubated for 40 mins by scintillation counting method; outline: as §3
# HCT-116 [21] = test: Induction of apoptosis in human HCT-116 cells assessed as increase in cleaved-PARP protein expression at 0.5 to 5 uM after 24 hrs by Western blot analysis; type: functional, cell-based; settings: dose 0.5-5 µM
# Sequence of CDK9/cyclin T1 (O60563 whole entry): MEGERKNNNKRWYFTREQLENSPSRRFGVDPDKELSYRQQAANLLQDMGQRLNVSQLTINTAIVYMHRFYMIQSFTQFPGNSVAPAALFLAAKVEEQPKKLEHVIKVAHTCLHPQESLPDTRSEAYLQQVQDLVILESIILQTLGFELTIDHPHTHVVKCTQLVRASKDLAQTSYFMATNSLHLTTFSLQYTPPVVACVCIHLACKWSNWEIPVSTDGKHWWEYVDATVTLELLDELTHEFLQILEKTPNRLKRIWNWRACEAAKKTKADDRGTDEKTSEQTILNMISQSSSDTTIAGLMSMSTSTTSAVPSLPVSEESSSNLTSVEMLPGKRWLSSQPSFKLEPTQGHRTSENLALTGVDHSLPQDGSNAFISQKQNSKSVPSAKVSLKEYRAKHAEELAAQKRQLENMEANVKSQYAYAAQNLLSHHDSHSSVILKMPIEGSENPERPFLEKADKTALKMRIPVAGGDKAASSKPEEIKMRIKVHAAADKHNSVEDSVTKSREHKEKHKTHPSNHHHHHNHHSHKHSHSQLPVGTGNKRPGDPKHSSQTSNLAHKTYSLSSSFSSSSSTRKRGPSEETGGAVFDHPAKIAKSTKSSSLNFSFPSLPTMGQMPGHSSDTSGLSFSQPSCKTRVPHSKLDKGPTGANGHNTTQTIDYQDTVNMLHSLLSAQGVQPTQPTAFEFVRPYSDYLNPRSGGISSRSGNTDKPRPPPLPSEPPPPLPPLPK
# Sequence of CDK9/cyclin T1 (P50750 whole entry): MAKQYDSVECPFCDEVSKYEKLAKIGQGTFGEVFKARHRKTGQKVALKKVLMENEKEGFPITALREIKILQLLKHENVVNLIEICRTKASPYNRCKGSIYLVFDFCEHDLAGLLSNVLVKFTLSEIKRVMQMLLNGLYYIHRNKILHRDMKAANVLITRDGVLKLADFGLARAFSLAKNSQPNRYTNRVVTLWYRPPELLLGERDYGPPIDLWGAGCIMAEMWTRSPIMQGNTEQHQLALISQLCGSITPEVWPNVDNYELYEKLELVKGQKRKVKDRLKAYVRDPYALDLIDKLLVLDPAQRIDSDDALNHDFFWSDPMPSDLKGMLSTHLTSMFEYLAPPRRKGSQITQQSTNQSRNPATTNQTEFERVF
# Sequence of Cyclin-dependent kinase 7/ cyclin H (P51946 whole entry): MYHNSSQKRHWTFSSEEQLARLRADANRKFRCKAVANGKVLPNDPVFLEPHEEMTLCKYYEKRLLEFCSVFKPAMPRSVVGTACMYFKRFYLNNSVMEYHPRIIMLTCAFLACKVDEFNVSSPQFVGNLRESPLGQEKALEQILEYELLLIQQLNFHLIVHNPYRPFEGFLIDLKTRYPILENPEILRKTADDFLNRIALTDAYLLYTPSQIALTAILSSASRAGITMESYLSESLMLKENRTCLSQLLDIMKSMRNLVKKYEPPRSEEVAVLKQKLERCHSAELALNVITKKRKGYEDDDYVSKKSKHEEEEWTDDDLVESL
# Sequence of Cyclin-dependent kinase 7/ cyclin H (P50613 whole entry): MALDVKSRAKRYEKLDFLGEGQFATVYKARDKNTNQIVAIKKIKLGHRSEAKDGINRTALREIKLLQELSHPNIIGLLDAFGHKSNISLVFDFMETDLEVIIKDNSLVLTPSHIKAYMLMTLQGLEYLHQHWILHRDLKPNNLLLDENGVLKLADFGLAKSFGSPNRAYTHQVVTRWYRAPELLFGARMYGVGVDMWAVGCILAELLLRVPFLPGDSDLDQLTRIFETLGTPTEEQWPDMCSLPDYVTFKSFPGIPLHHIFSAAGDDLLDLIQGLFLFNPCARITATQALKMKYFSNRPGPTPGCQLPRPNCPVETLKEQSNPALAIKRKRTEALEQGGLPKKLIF
# Sequence of Cyclin-dependent kinase 9 (Homo sapiens) (P50750 whole entry): as the sequence (P50750 whole entry) above
# Sequence of Tyrosine-protein kinase Fyn (Homo sapiens) (P06241 2-537 limits assumed): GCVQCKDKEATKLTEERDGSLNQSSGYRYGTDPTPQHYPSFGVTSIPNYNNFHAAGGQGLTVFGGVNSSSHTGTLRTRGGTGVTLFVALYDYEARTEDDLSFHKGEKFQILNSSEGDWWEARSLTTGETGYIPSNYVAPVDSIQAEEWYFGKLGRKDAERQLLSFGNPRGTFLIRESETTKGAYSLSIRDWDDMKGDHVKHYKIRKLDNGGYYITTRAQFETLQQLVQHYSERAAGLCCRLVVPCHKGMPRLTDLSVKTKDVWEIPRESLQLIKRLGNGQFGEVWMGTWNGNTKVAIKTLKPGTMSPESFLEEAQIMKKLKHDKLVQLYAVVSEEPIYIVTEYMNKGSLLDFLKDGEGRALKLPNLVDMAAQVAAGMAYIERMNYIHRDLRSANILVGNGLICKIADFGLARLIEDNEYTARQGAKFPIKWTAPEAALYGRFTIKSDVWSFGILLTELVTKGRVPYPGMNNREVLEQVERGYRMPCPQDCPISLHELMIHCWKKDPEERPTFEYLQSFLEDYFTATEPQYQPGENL
smiles,measurement,setting,value
CNc1nc(C)c(-c2nc(Nc3cccc(N4CCN5CCC4CC5)c3)ncc2C)s1,Ki,CDK9/cyclin T1,10 nM
same,Activity,A2780 [1],1.9%
same,Activity,A2780 [2],14.4%
same,inhibition,[3],Active
same,Activity,A2780 [4],13.1%
same,Activity,HCT-116 [5],Dose-Dependent Effect
same,Activity,A2780 [6],56.5%
same,Activity,A2780 [7],10.8%
same,Activity,A2780 [8],8.3%
same,Activity,A2780 [9],22.2%
same,Activity,A2780 [10],15.3%
same,Activity,A2780 [11],24.65%
same,Activity,A2780 [12],50.5%
same,inhibition,[13],Dose-Dependent Effect
same,Ratio Ki,Homo sapiens,> 50
same,GI50,HeLa,800 nM
same,GI50,MIA PaCa-2,1070 nM
same,Activity,A2780 [14],9.3%
same,Ki,[15],546 nM
same,Activity,A2780 [16],6.2%
same,Activity,A2780 [17],34.2%
same,viability at 0.5 µM,A2780 [18],88.3%
same,viability at 5 µM,A2780 [19],22.6%
same,inhibition,[20],Active
same,Activity,HCT-116 [21],Active
